Measurements published in ChEMBL document CHEMBL1127684, “Enkephalin analogs as systemically active antinociceptive agents: O- and N-alkylated derivatives of the dipeptide amide L-2,6-dimethyltyrosyl-N-(3-phenylpropyl)-D-alaninamide” (J Med Chem, 1994).
Activity calls are given as the source filed them. The calls are words filed in the database; no cut-off is given here.

Columns and labels:
[1] = test system: Mus musculus; assay: Effective dose administered intragastricly in mouse writhing assay; No significant inhibition at 10 mg/kg, the highest dose tested; type: functional, organism-based; parameters: dose 10 mg/kg
[2] = target: Opioid receptor (Rattus norvegicus, UniProt P33533+P34975+P33535); assay: Affinity for the opioid receptor by displacement of tritiated naloxone from rat brain membranes.; type: cell membranes, Membrane
Procedure, shortened: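 Rat brain membranes with the cerebellum removed. Competition against [3H]naloxone as a nonselective opioid label, with the radioligand at or near its Kd. Reported as IC50 (nM).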

[3] = test system: Mus musculus; assay: Effective dose administered subcutaneously in mouse writhing assay; No significant inhibition at 10 mg/kg, the highest dose tested; type: functional, organism-based; parameters: dose 10 mg/kg
Procedure, shortened: (§1)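 Mouse phenylbenzoquinone-induced abdominal stretch (writhing) assay with subcutaneous dosing. […] 10 mg/kg was the highest dose tested.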

[4] = test system: Mus musculus; assay: Effective dose administered subcutaneously in mouse writhing assay; type: functional; procedure, shortened: as §1
[5] = test system: Mus musculus; assay: Effective dose administered intragastricly in mouse writhing assay; type: functional; conditions: po
[6] = target: T1, Mu-type opioid receptor (Rattus norvegicus, UniProt P33535); assay: Affinity for mu opioid receptor was measured by displacement of tritiated DAMGO from rat brain membranes; type: cell membranes, Membrane
Procedure, shortened: (§2)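 Forebrain membranes from male Sprague-Dawley rats (150–300 g, cerebellum and hindbrain removed), washed and preincubated 1 h at 25 °C. Binding run in triplicate at 37 °C in 50 mM Tris/HCl pH 7.4, ~1 mg/mL protein, [3H]DAMGO 2.0 nM, with varying compound concentrations. Nonspecific binding defined with 10 μM levorphanol. IC50 taken from log-logit plots of concentration vs percent displacement.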

[7] = target: T2, Delta-type opioid receptor (Rattus norvegicus, UniProt P33533); assay: Displacement of [3H]DSLET from rat brain membrane delta opioid receptor
Procedure, shortened: as §2, with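 “[3H]DSLET 1.0” for “[3H]DAMGO 2.0”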

[8] = target: T2, Delta-type opioid receptor; assay: (§3) Inhibitory concentration was evaluated against delta opioid receptor by the displacement of tritiated DSLET from rat brain membranes; type: cell membranes, Membrane
Procedure, shortened: as §2, with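 “[3H]DSLET 1.0” for “[3H]DAMGO 2.0”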

[9] = target: T1, Mu-type opioid receptor; assay: Inhibitory concentration was evaluated against mu opioid receptor by the displacement of tritiated DAMGO from rat brain membranes; type: cell membranes, Membrane; procedure, shortened: as §2
[10] = target: Kappa-type opioid receptor (Rattus norvegicus, UniProt P34975); assay: Inhibitory concentration was evaluated against kappa opioid receptor by displacement of tritiated U-69593 from rat brain membranes; type: cell membranes, Membrane
[11] = target: T2, Delta-type opioid receptor; assay: as §3; type: functional, cell membranes, Membrane
Procedure, shortened: as §2, with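 “[3H]DSLET 1.0” for “[3H]DAMGO 2.0”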

[12] = test system: Mus musculus; assay: Effective dose administered subcutaneously in mouse writhing assay; not significant; type: functional, organism-based; procedure, shortened: as §1
[13] = Mus musculus, sc, read-out: ED50

Kappa-type opioid receptor, sequence (P34975 whole entry): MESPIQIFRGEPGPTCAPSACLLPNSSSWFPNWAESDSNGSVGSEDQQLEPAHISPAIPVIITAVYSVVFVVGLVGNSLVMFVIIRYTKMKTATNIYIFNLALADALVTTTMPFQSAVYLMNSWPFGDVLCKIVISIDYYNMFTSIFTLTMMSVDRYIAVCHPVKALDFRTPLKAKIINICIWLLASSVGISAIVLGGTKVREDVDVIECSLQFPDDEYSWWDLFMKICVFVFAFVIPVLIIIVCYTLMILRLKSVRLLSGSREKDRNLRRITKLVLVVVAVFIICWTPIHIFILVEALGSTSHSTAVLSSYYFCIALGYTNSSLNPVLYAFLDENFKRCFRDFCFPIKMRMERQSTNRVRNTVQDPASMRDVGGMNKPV
T2 sequence (P33533 whole entry): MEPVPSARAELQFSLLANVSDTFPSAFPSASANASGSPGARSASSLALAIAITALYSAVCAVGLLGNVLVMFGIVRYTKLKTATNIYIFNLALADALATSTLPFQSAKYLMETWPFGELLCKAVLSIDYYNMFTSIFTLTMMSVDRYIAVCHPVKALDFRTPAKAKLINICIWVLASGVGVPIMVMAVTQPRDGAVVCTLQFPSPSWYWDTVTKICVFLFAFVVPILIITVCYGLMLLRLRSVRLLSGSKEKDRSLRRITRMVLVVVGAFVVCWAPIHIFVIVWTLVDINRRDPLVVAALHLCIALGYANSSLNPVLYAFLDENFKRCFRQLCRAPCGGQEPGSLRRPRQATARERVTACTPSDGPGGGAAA
T1 sequence (P33535 whole entry): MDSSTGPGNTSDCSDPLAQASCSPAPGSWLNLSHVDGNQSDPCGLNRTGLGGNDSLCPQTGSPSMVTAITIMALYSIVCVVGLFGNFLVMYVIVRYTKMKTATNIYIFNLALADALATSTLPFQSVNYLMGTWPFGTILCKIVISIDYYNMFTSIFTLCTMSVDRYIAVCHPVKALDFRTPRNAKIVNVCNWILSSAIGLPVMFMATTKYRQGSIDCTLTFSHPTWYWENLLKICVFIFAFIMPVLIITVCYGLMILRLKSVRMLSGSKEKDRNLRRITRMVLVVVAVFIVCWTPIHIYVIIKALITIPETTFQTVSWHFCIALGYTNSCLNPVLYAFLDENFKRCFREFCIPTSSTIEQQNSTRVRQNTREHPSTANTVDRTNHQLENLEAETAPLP

SMILES	ED50 [1]	IC50 [2] [nM]	ED50 [3]	ED50 [4, 13] [mg/kg]	ED50 [5] [mg/kg]	IC50 [6] [nM]	IC50 [7] [nM]	other results
CN[C@@H](Cc1c(C)cc(O)cc1C)C(=O)N[C@H](C)C(=O)NCCCc1ccccc1	inactive	140	inactive					
Cc1cc(O)cc(C)c1CC(N)C(=O)N[C@H](C)C(=O)N(C)CCCc1ccccc1 (some centres not stated)	inactive	300	inactive					
COc1cc(C)c(CC(N)C(=O)N[C@H](C)C(=O)NCCCc2ccccc2)c(C)c1 (some centres not stated)		290		4.3	2.3			
Cc1cc(OCc2ccc(C(C)(C)C)cc2)cc(C)c1CC(N)C(=O)N[C@H](C)C(=O)NCCCc1ccccc1 (some centres not stated)	inactive	0.5	inactive					
COc1cc(C)c(C[C@H](N)C(=O)N[C@H](C)C(=O)NCCCc2ccccc2)c(C)c1 (stereo in doubt; 20b) [listing 1 of 2 here]	inactive							
CNC(Cc1c(C)cc(OCc2ccccc2)cc1C)C(=O)N[C@H](C)C(=O)NCCCc1ccccc1 (some centres not stated)	inactive	53		~10				
Cc1cc(OCc2ccc([N+](=O)[O-])cc2)cc(C)c1CC(N)C(=O)N[C@H](C)C(=O)NCCCc1ccccc1 (some centres not stated)		2.9		2.3	6.8	3.5	127	
Cc1cc(O)cc(C)c1C[C@H](N)C(=O)N(CC1CC1)[C@H](C)C(=O)NCCCc1ccccc1 (stereo in doubt; 18b) [listing 1 of 2 here]				0.5		0.4	9.4	IC50 [8]: 10 nM; IC50 [9]: 0.5 nM; IC50 [10]: 1000 nM
Cc1cc(OCc2ccc(F)cc2)cc(C)c1CC(N)C(=O)N[C@H](C)C(=O)NCCCc1ccccc1 (some centres not stated)	inactive	18		2.7		17.5	385	IC50 [9]: 8.73 nM; IC50 [10]: 10800 nM; IC50 [11]: 367 nM
Cc1cc(O)cc(C)c1CC(N)C(=O)N(CC1CC1)[C@H](C)C(=O)NCCCc1ccccc1 (some centres not stated)	inactive	10		2.4				
COc1cc(C)c(C[C@H](N)C(=O)N[C@H](C)C(=O)NCCCc2ccccc2)c(C)c1 (stereo in doubt; 20c)		420			2.7			ED50 [4]: 3.5 mg/kg
Cc1cc(OCc2ccc(C#N)cc2)cc(C)c1CC(N)C(=O)N[C@H](C)C(=O)NCCCc1ccccc1 (some centres not stated)	inactive	17	inactive			28.6	> 1000	
Cc1cc(O)cc(C)c1C[C@H](N)C(=O)N(CC1CC1)[C@H](C)C(=O)NCCCc1ccccc1 (stereo in doubt; 18c) [listing 1 of 2 here]						23.7	409	
Cc1cc(OCc2ccc(C(=O)O)cc2)cc(C)c1CC(N)C(=O)N[C@H](C)C(=O)NCCCc1ccccc1 (some centres not stated)	inactive		inactive			12.3	882	
Cc1ccccc1COc1cc(C)c(CC(N)C(=O)N[C@H](C)C(=O)NCCCc2ccccc2)c(C)c1 (some centres not stated)	inactive		inactive					
C=CCN(C(=O)C(N)Cc1c(C)cc(O)cc1C)[C@H](C)C(=O)NCCCc1ccccc1 (some centres not stated)	inactive	1.3		0.7				
CN[C@H](Cc1c(C)cc(O)cc1C)C(=O)N[C@H](C)C(=O)NCCCc1ccccc1	inactive	1800	inactive					
Cc1cc(OCc2ccc(C(=O)O)cc2)cc(C)c1C[C@H](N)C(=O)N[C@H](C)C(=O)NCCCc1ccccc1	inactive	83	inactive					
Cc1cc(OCc2ccccc2)cc(C)c1C[C@H](N)C(=O)N[C@H](C)C(=O)NCCCc1ccccc1		360		1.8	2.4	4	55	IC50 [8]: 133 nM; IC50 [9]: 0.92 nM; IC50 [10]: 2520 nM
Cc1cc(O)cc(C)c1C[C@H](N)C(=O)N(CC1CC1)[C@H](C)C(=O)NCCCc1ccccc1 (stereo in doubt; 18c) [listing 2 of 2 here]	inactive		inactive					
Cc1cc(O)cc(C)c1C[C@H](N)C(=O)N(CC1CC1)[C@H](C)C(=O)NCCCc1ccccc1 (stereo in doubt; 18b) [listing 2 of 2 here]	inactive							
Cc1cc(O)cc(C)c1C[C@H](N)C(=O)N(C)[C@H](C)C(=O)NCCCc1ccccc1				0.07	3.1	0.1	4.4	IC50 [8]: 8 nM; IC50 [9]: 0.2 nM; IC50 [10]: 316 nM
Cc1cc(O)cc(C)c1CC(N)C(=O)N(C)[C@H](C)C(=O)NCCCc1ccccc1 (some centres not stated)		0.6		1.7	1.3			
C=CCOc1cc(C)c(CC(N)C(=O)N[C@H](C)C(=O)NCCCc2ccccc2)c(C)c1 (some centres not stated)				12.4	14.9		600	
Cc1cc(OCc2ccccc2)cc(C)c1C[C@@H](N)C(=O)N[C@H](C)C(=O)NCCCc1ccccc1		22		2.3	12.9			IC50 [8]: 1800 nM; IC50 [9]: 44.7 nM; IC50 [10]: 17500 nM
Cc1cc(O)cc(C)c1CC(C)(N)C(=O)N[C@H](C)C(=O)NCCCc1ccccc1 (some centres not stated)		150		3	3.7	2	64	IC50 [8]: 124 nM; IC50 [9]: 1.1 nM; IC50 [10]: 1380 nM
C=CCN(C(=O)[C@@H](N)Cc1c(C)cc(O)cc1C)[C@H](C)C(=O)NCCCc1ccccc1	inactive	280						ED50 [12]: inactive
CCOc1cc(C)c(CC(N)C(=O)N[C@H](C)C(=O)NCCCc2ccccc2)c(C)c1 (some centres not stated)	inactive	130	inactive					
Cc1cc(O)cc(C)c1CC(N)C(=O)N[C@H](C)C(=O)NCCCc1ccccc1 (some centres not stated)		0.1		0.5	2	0.2	8.6	IC50 [8]: 9.57 nM; IC50 [9]: 0.13 nM; IC50 [10]: 221 nM
COc1cc(C)c(C[C@H](N)C(=O)N[C@H](C)C(=O)NCCCc2ccccc2)c(C)c1 (stereo in doubt; 20b) [listing 2 of 2 here]		50				57	> 1000	ED50 [4]: 0.7 mg/kg; IC50 [8]: 2090 nM; IC50 [9]: 32 nM; IC50 [10]: 19800 nM
